Results reported in article PMC5393272 (Nature chemical biology, 2016).

Tests used:
PC9 cells [1] = assay: Apoptosis assessment, PC9; assay type: cell-based
A549 cell line = assay: MTT proliferation assay, A549; assay type: cell-based
Summary of the method: (§1)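 NSCLC cells (2×10^3 per well, triplicate wells) were grown in 10% serum medium with 10 μM test compound or 1 μM tunicamycin; medium and inhibitor were renewed every 48 h. MTT was added 4 h before reading absorbance at 570 nm on days 0, 3 and 5. Mean ± s.d., n = 3; two-tailed t-tests.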

A549 cells [2] = assay: Cell cycle distribution by flow cytometry, A549; assay type: cell-based; conditions: A549, NGI-1 24 h
Summary of the method: (§2)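 Cells were treated with test compound (24 h stated for PC9 and A549). 1 × 10^6 cells were washed in ice-cold PBS, fixed overnight in ice-cold 70% ethanol at −20°C, then stained in Guava Cell Cycle Reagent for 30 min at room temperature. Analysis was on an LSRII cytometer, gating normal FSC/SSC and excluding doublets by FSC-A vs FSC-H. About 30,000 cells per run; mean of 3 independent assays; two-tailed t-tests.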

[3] = test system: luciferase N-linked glycosylation in D54 ER-LucT cells; assay: Western blot of luciferase N-linked glycosylation in NGI-1 treated cell cultures; assay type: cell-based; conditions: doses 25 times the estimated IC50; unlike tunicamycin
HCC-827 cells = assay: Cell cycle distribution by flow cytometry, HCC-827; assay type: cell-based; conditions: HCC-827, NGI-1 24 h; control 50%; p<.01
Summary of the method: as §2

A549 cells [4] = assay: Senescence assessment, A549; assay type: cell-based; conditions: A549, NGI-1 for 5 days
Summary of the method: (§3)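 PC9 and A549 cells, untreated or given 10 μM test compound, were fixed in 70% ethanol and stained with DAPI for 30 min. Flow cytometry used 532 nm and 405 nm lasers; autofluorescence emission at 575 nm was read after DAPI gating; n = 4.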

cyclin D1 = assay: Cyclin D1 mRNA and protein, A549; assay type: cell-based, human; conditions: A549, NGI-1
Summary of the method: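 Cyclin D1 mRNA: A549 and PC9 cells were treated with test compound, total RNA purified and reverse transcribed, and qPCR run with SYBR Green normalised to GAPDH. Cycling was 95°C 10 min, then 40 cycles of 95°C 30 s, 55°C 15 s, 72°C 30 s. Triplicate PCRs; n = 4; two-tailed t-tests. Protein was assessed by western blot, n = 3.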

H1581 cells = assay: Cell cycle distribution by flow cytometry, H1581; assay type: cell-based; conditions: H1581, NGI-1; control 55%; p<.05
Summary of the method: as §2

A549 cells [5] = assay: Apoptosis assessment, A549; assay type: cell-based
FGFR1 = assay: FGFR phosphorylation western blot in H1581 and H2444; assay type: cell-based; conditions: H1581 and H2444 NSCLC cell lines, NGI-1
Summary of the method: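 H1581 and H2444 NSCLC cells were treated with test compound. Lysates were western blotted with anti-phospho-FGFR (Tyr653/654) at 1:3,000, and gel mobility was assessed.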

OST [6] = assay: Cell free pSAP glycosylation with canine pancreas microsomes; assay type: biochemical; conditions: in vitro translation of pSAP mRNA, 60 min
HCC-827 = assay: Proliferation assay, HCC-827; assay type: cell-based; conditions: HCC-827 (EGFR KD mutation), NGI-1
Integrin B1 (ITB1) = assay: ITB1 glycosylation and localization; assay type: cell-based; conditions: 10μM NGI-1, 48 h; hypo-glycosylated ITB1 still at the cell surface
Summary of the method: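 H3255 cells were treated with 10 μM test compound for 48 h. Surface biotinylation: on ice, cells were labelled with 0.5 mg/ml Sulfo-NHS-SS-biotin in PBS for 60 min at 4°C, quenched with 100 mM glycine, lysed, and pulled down on streptavidin-agarose overnight at 4°C. Bound (surface) and unbound (intracellular) fractions were blotted on 7.5% SDS-PAGE. Confocal imaging used anti-β1-integrin at 1:500.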

H3225 [7] = assay: Cell cycle distribution by flow cytometry, H3225; assay type: cell-based; conditions: H3225, NGI-1 24 h; control 55%; p<.05
Summary of the method: as §2

EGFR [8] = assay: Western blot of EGFR N-linked glycosylation in lung adenocarcinoma cells; assay type: cell-based; conditions: 10μM NGI-1, 24h; residual glycosylation remains
EGFR [9] = assay: EGFR localization by surface biotinylation and confocal microscopy; assay type: cell-based; conditions: H3255 cells, 10 μM NGI-1, 24 h; identical in HCC-827
H3225 [10] = assay: Proliferation assay, H3225; assay type: cell-based; conditions: H3225 (EGFR KD mutation), NGI-1
PC9 cells [11] = assay: MTT proliferation assay, PC9; assay type: cell-based
Summary of the method: as §1

STT3B = STT3B (Homo sapiens, UniProt Q8TCJ2); assay: 35S metabolic labeling of SHBG glycosylation; assay type: cell-based
Summary of the method: (§4)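 HeLa cells transfected with pSAP or SHBG vectors, given 10 μM test compound and metabolically labelled with 35S. Glycoforms were scored and reported as the average number of glycans per sample, with endoglycosidase H-treated controls. Runs were compared with siRNA knockdown of STT3A or STT3B against non-coding siRNA. Dose-response was run on pSAP and SHBG expressed in HEK293 cells.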

H2444 cells [12] = assay: Cell cycle distribution by flow cytometry, H2444; assay type: cell-based; conditions: H2444, NGI-1
Summary of the method: as §2

[13] = test system: LLO synthesis in CHO cells; assay: FACE analysis of LLOs in wild type CHO cells; assay type: cell-based; conditions: for effect on LLO synthesis: FACE
Summary of the method: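 Wild-type CHO cells were treated with test compound or tunicamycin. Lipid-linked oligosaccharides were analysed by fluorophore-assisted carbohydrate electrophoresis, with mature Glc3Man9 LLO as the size marker; n = 3.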

KD mutant EGFR = assay: EGFR phosphorylation western blot in PC9 cells; assay type: cell-based; conditions: 10μM NGI-1, 1 day
Summary of the method: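 PC9 cells (with A549 for comparison) were treated with 10 μM test compound for 24 h. Lysates were western blotted for EGFR phospho-Y1173, and glycoform gel-mobility shifts were noted.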

[14] = test system: N-linked glycosylation in D54-ERLucT cells; assay: D54-ERLucT cell based luciferase assay for inhibition of N-linked glycosylation; conditions: intact D54 ER-LucT cells in culture; maximum activation using 20 μM NGI-1; n=4
GRP78/BiP = assay: ER stress response, GRP78/BiP protein expression; assay type: cell-based; conditions: PC9 and A549 cell lines, NGI-1
H1581 cell line = assay: MTT proliferation assay, H1581; assay type: cell-based; conditions: H1581 (FGFR1-dependent), 10μM NGI-1, 5 d
Summary of the method: as §1

H2444 cells [15] = assay: MTT proliferation assay, H2444; assay type: cell-based; conditions: H2444 (FGFR amplified, not FGFR1-dependent), 10μM NGI-1, 5 d
Summary of the method: as §1

PC9 cells [16] = assay: Cell cycle distribution by flow cytometry, PC9; assay type: cell-based; conditions: PC9, NGI-1 24 h; control 65%; p<.01
Summary of the method: as §2

PC9 cells [17] = assay: Senescence assessment; assay type: cell-based; conditions: PC9, NGI-1 for 5 days; emission 575 nm; p<.05
Summary of the method: as §3

STT3A = STT3A (Homo sapiens, UniProt P46977); assay: 35S metabolic labeling of pSAP glycosylation; assay type: cell-based
Summary of the method: as §4

OST [18] = assay type: biochemical; conditions: NGI-1 5 μM; streptolysin-O permeabilized CHO cells; QYT or NYT peptide
Summary of the method: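 CHO cells permeabilized with streptolysin-O, incubated with test compound and either control tripeptide Ac-Gln-Tyr-Thr-CONH2 or glycosylation acceptor Ac-Asn-Tyr-Thr-CONH2. Free glycans and cleaved N-linked glycans resolved by fluorophore-assisted carbohydrate electrophoresis; n=2 for each product.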

p21 = p21 protein western blot, PC9; assay type: cell-based; conditions: PC9, NGI-1
[19] = HeLa cells, 10 μM, NGI-1 omitted during pulse labeling interval (20 minutes)

STT3A, sequence (P46977 whole entry): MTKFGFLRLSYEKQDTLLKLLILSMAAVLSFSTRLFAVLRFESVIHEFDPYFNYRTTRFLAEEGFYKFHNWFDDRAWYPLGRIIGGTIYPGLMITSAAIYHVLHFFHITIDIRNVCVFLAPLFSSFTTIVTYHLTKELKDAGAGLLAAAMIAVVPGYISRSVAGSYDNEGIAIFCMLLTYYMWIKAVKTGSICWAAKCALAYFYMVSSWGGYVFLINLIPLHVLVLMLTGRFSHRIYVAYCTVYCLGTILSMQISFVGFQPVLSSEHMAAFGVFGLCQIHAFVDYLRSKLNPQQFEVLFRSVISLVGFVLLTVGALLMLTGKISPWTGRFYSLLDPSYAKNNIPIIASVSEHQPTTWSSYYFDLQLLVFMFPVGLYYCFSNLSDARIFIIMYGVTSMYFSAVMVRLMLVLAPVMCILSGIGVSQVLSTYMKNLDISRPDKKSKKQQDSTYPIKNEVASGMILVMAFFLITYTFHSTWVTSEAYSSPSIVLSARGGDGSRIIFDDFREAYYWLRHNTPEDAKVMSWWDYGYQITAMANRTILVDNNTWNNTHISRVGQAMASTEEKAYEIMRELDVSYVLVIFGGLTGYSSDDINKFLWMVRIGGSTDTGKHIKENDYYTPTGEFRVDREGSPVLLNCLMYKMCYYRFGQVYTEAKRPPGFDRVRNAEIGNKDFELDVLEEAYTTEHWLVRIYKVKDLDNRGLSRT

## Cc1cnc(NC(=O)c2cc(S(=O)(=O)N(C)C)ccc2N2CCCC2)s1 [NGI-1]
PC9 cells [1]; PC9, NGI-1 for 2 or 5 days
  induction of apoptosis: did not induce apoptosis
A549 cell line; A549 (KRAS G12S), 10μM NGI-1, MTT over 5 days
  effect on proliferation: continued to proliferate
A549 cells [2]
  cell cycle distribution: did not significantly change
[3]
  extent of N-linked glycosylation inhibition: did not completely abolish all N-linked glycosylation
HCC-827 cells
  cells in G1: 75%
A549 cells [4]
  hallmarks of senescence (autofluorescence, lipofuscin aggregates, morphology): none of these changes were detected
Cyclin D1
  cyclin D1 mRNA and protein levels: not significantly affected
H1581 cells
  cells in G1: 80%
A549 cells [5]; A549, NGI-1 for 2 or 5 days
  induction of apoptosis: did not induce apoptosis
FGFR1
  FGFR1 phosphorylation (Y653/654): blocked FGFR1 phosphorylation
OST [6]
  inhibition of pSAP N-linked glycosylation: dose dependent inhibition
HCC-827
  effect on proliferation: sensitive
Integrin B1 (ITB1)
  ITB1 glycosylation: significantly reduced ITB1 glycosylation
H3225 [7]
  cells in G1: 80%
EGFR [8]
  EGFR N-linked glycosylation (molecular weight on SDS-PAGE): blocked EGFR N-linked glycosylation
EGFR [9]
  EGFR trafficking / cellular localization: blocks EGFR trafficking to the cell surface
H3225 [10]
  effect on proliferation: sensitive
PC9 cells [11]; PC9, 10μM NGI-1, after 3 days, MTT, p <.001
  reduction of cell proliferation: more than 90%
STT3B; [19]
  reversibility of inhibition of site occupancy (STT3B specific sites): reversible
STT3B; dose response, HEK293 cells
  LLO transfer to STT3B dependent sites (SHBG): completely blocks
H2444 cells [12]
  G1 arrest: not in H2444 cells
[13]
  effect on LLO synthesis: did not impair LLO synthesis
[13]; p <.01
  increase of Glc3Man9GlcNAc2 LLO: 31%
KD mutant EGFR
  phosphorylation of KD mutant EGFR (Y1173): blocked phosphorylation
[14]
  AC50 (equivalent to IC50), luciferase activity: 1100 nM
GRP78/BiP
  ER stress response (GRP78/BiP protein expression): induced a similar ER stress response in both cell lines
H1581 cell line
  effect on proliferation: blocked proliferation
H2444 cells [15]
  effect on proliferation: NGI-1 insensitive
PC9 cells [16]
  cells in G1: 90%
PC9 cells [17]
  increased autofluorescence by flow cytometry: 60.4% ± 7.5%
STT3A; [19]
  reversibility of inhibition of site occupancy (STT3A specific sites): reversible
STT3A; dose response, HEK293 cells
  glycosylation of STT3A dependent sites (pSAP): less potent and incompletely blocks
OST [18]
  production of OST products (free glycans and N-glycans): substantially reduce the production of both OST products
p21
  protein levels of p21: increase within 24 h

## tunicamycin [reference compound]
PC9 cells [1]; PC9, tunicamycin treatment
  induction of apoptosis: apoptosis was activated
A549 cell line; A549, 1μM tunicamycin, MTT over 5 days
  effect on proliferation: immediately blocks proliferation
A549 cells [5]; A549, tunicamycin treatment
  induction of apoptosis: apoptosis was activated
PC9 cells [11]; PC9, 1μM tunicamycin, MTT over 5 days
  effect on proliferation: immediately blocks proliferation
[13]
  effect on LLO synthesis: blocked all LLO production
